In the library only some 2.1% were active in any assay of this set; here they are far more common.
Wee1 degr inh: Wee1 degradation inhibitors, primary screen, cell-based, HeLa, Wee1K328M-luciferase, luminescence | Wee1-like protein kinase (Homo sapiens), P30291 | 220,000 tested, 1.2% active | HeLa Luc-Wee1K328M stability; 100% = proteasome inhibitor MG132 effect | reporter increase, % at 5 µM | AID 1321, 2008;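 active means activation above the mean of all tested compounds plus 3 SD, set per screening run, cut at about 8.8% in these data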;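 further: cells exposed to compound for 20 h before luminescence read; 0% = DMSO alone and 100% = MG132 at 30 µM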
Target sequence (P30291 whole entry K328M): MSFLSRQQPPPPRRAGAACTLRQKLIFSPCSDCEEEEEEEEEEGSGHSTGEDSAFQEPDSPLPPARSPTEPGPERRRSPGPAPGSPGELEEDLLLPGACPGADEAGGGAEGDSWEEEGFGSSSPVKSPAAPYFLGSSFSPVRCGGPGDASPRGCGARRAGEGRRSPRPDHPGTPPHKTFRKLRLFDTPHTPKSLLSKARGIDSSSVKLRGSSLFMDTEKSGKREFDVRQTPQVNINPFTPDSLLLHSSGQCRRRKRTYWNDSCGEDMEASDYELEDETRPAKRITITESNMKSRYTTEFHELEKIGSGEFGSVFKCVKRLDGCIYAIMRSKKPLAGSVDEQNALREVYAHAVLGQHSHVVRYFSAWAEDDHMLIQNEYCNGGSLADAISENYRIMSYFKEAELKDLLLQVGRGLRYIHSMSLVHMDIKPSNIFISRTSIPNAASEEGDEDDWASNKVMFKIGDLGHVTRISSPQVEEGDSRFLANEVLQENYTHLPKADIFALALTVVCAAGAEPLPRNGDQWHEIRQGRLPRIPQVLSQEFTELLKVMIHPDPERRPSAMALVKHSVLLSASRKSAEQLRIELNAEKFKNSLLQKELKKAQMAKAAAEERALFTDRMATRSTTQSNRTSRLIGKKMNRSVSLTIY
Calpain2 inh: inhibitors of pig calpain II, primary screen, biochemical, fluorogenic peptide substrate, 1536-well | 220,000 tested, 0.37% active | AID 1236, 2008 | inhibition, % at 16 µM | purified calpain II, 30 min;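 active means inhibition above about 50%, limit read from the data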
TNF necrop inh: inhibitors of TNF-alpha triggered necroptosis, primary screen, cell-based, Jurkat FADD-/-, single concentration | activation (protection from cell death), % at 10 µM | 220,000 tested, 0.068% active | Jurkat FADD-/- TNF necroptosis rescue, ATP luminescence, 24 h; 0 = TNF only, 100 = no-TNF cells;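 active means activation, meaning protection from cell death, of at least 50% relative to plate controls; inactive means activation below 50%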;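 further: necroptosis triggered by 40 ng/mL TNF-alpha added together with compound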
L929 necroptosis: inhibitors of zVAD-triggered necroptosis, primary screen, L929 cells; L929 zVAD necroptosis rescue, ATP luminescence, 24 h; with zVAD 60 µM; viability rescue, % at 10 µM; 220,000 tested, 0.38% active;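 active means activation, scaled between plate controls, above about 75%, limit read from the data; inactive means activation under that limit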;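 further: 0% = zVAD with DMSO and 100% = DMSO alone without zVAD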
RBBP9 inhibitor: human RBBP9 inhibitors, primary screen, biochemical, fluorescence polarization, FP-Rh probe, HTS | recombinant RBBP9 | inhibition, % at 7.94 µM | 220,000 tested, 0.2% active | AID 1515, 2009;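 active means inhibition above the campaign mean of all tested compounds plus 3 SD, cut at about 14% in these data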;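 further: plate controls were DMSO wells with RBBP9 for no effect and wells lacking RBBP9 protein for full effect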
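System: RBBP9 protein | Quantity: 2.5 µM RBBP9 dispensing solution, before mixing | Reagent: FP-Rh probe, 375 nM dispensing solution | Timing: Enzyme-compound preincubation 30 min, then probe labeling 45 min, 25 °C | Measured by: Fluorescence polarization | Read-out: % inhibition | Replication: One well per compound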
Pf gamet viab: late stage P. falciparum gametocyte viability inhibitors, primary screen, ATP luminescence, HTS; inhibition, % at 10.9 µM; 150,000 tested, 0.065% active; P. falciparum stage V gametocytes, 24 h;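 active means inhibition above the mean plus 3 SD of compounds within the control limits, set per campaign, cut at about 38% in these data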;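 further: 0% = DMSO wells and 100% = medium only without gametocytes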
Starred values were filed as active, the others as inactive; / = no result given.

SMILES	Wee1 degr inh	Calpain2 inh	TNF necrop inh	L929 necroptosis	RBBP9 inhibitor	Pf gamet viab
COC(=O)c1ccc(N2C(=O)C3CC(C)=C(C)CC3C2=O)cc1 (stereo not drawn)	0.7	59.4*	0.7	-0.4	-4.7	24.8
CS(=O)(=O)c1ccc2nc(NC(=O)CS(=O)(=O)Cc3ccccc3)sc2c1	-0.5	-4.2	1.9	4.2	-9.9	-14.3
Brc1ccc(CSc2nnc(Cc3c[nH]c4ccccc34)o2)cc1	-0.6	69.5*	-0.1	0.0	-7.2	/
COCCNc1oc(-c2ccc(F)cc2)nc1C#N	-2.5	/	-0.9	-0.2	-6.3	/
CS(=O)(=O)N1CCc2cc(NC(=O)c3ccc(Cl)cc3Cl)ccc21	-1.5	50.4*	-1.2	0.8	-1.0	-4.8
COc1ccc(S(=O)(=O)N2CCOCC2)cc1NC(=O)c1cccc2c(=O)c(C)c(-c3ccccc3)oc12	1.2	-93.5	-6.2	0.7	-7.8	5.4
CCc1ccc2nc(NC(=O)Cn3cnc4ccccc4c3=O)sc2c1	0.9	72.0*	-0.1	0.3	-2.7	37.6
O=C(CN1C(=O)COc2ccccc21)N1CCc2ccccc21	-1.8	12.5	-2.0	-0.9	-7.4	/
CCOC(=O)c1c(C)n(-c2ccc(C)cc2)c2c(C(C(C)=O)C(=O)O)c(Br)c(O)c(O)c12 (stereo not drawn)	2.2	-42.3	-2.3	-0.5	8.2	4.9
CC(C)OCc1c(C(=O)Nc2nccs2)oc2ccccc12	10.6*	29.2	-1.9	-1.1	-0.7	/
CC(C)c1cc(C(=O)N2CCCC(CCC(=O)NCc3ccccc3F)C2)n(C)n1 (stereo not drawn)	-0.6	7.3	-0.1	-0.5	-2.1	4.3
COC(=O)c1ccc(CSc2ncnc3c2nnn3-c2ccc(OC)cc2)o1	11.8*	2.7	-1.3	0.0	-1.9	/
CC(O)C(=O)NCCOCCOCCNC(=O)C(C)O (stereo not drawn)	9.5*	-7.2	1.8	-0.4	-1.7	/
CCC1(C)COC(C)(CC(=O)NNC(=O)Nc2ccccc2)OC1 (stereo not drawn)	2.1	-27.3	0.5	11.6	-7.6	-4.8
O=C(CN1CC[n+]2c(-c3cccs3)csc21)c1ccc(-c2ccccc2)cc1	4.8	57.8*	-1.2	-0.2	-1.0	32.2
Cc1ccc(Cn2nc(C)c3cc(C(=O)OCC(N)=O)sc32)cc1	9.8*	25.8	-0.1	0.1	-6.6	/
Cc1ccc(C(=O)O)cc1N1C(=O)c2cccc3cc(Br)cc(c23)C1=O	2.9	65.6*	-1.3	0.0	-6.1	/
COc1ccc(OCCNc2cc(N3CCOCC3)ccc2[N+](=O)[O-])cc1	-1.1	92.5*	-12.7	0.4	-3.0	/
CCc1ccc(NC(=O)CCc2nc3ccccc3[nH]2)cc1	9.5*	-10.7	3.7	2.3	-1.1	-10.9
Cc1ccccc1NC(=S)N/N=C1\CC(C)(C)Oc2ccc(O)cc21	-1.2	-113.1	5.3	3.9	3.2	-5.7
CCCCCCc1cc2cc(C(=O)OCC)c(=O)oc2cc1O	9.9*	-332.1	-2.8	2.0	-8.2	25.4
S=C(NCc1ccc2c(c1)OCO2)Nc1ccc2nsnc2c1	-1.4	16.3	1.1	-0.1	-9.0	16.0
O=C(O)/C=C/C(=O)N(Cc1ccccc1)Cc1ccco1	4.2	4.2	0.2	-0.9	0.7	/
Brc1ccc(-c2nnc(-c3cccnc3)o2)cc1	/	/	/	/	/	7.0
Cc1ccc(C(=O)N2CCN(Cc3ccc4c(c3)OCO4)CC2)cc1C	/	/	/	/	/	9.9
SMILES	Wee1 degr inh	Calpain2 inh	TNF necrop inh	L929 necroptosis	RBBP9 inhibitor	Pf gamet viab
COc1cc2c(cc1OC)C1(CCCC1)CNC2c1cccc([N+](=O)[O-])c1 (stereo not drawn)	1.0	5.0	0.4	-0.4	-5.3	1.8
Cc1cc2c(C)ccc(C)c2nc1SCC(=O)c1cccs1	-2.6	51.0*	0.3	-0.3	-4.3	-5.0
CC(C)c1ccc(O)c(NC(=O)c2cncc(Br)c2)c1	-3.5	14.2	66.6*	0.1	-5.5	-19.6
CCOC(=O)CCC(=O)Nc1ccc(S(=O)(=O)Nc2cc(OC)nc(OC)n2)cc1	/	/	/	/	/	3.4
COc1ccc(-c2csc(Nc3ccccc3)[n+]2CC(O)c2ccc([N+](=O)[O-])cc2)cc1 (stereo not drawn)	9.3*	19.1	3.8	3.2	4.9	-1.0
COc1ccc(CCNC(=O)C(C)Sc2ccccc2)cc1OC (stereo not drawn)	-0.9	-12.7	-2.6	0.3	-2.9	/
O=C(C1COc2ccccc2O1)N1CCN(c2ccc(F)cc2)CC1 (stereo not drawn)	-2.4	10.9	-1.0	0.8	-11.7	-4.1
O=C(CSc1nc2ccc(Nc3nc(N4CCOCC4)nc(N4CCOCC4)n3)cc2s1)N1CCOCC1	3.1	-29.3	2.9	2.9	-8.2	14.3
Cc1cc2nc(SCC(=O)Nc3ccccc3C(=O)O)[nH]c2cc1C	0.4	21.1	0.3	-1.2	-3.3	-37.2
COc1ccc2cc(Br)ccc2c1CC(=O)NC(C)(C)C	-1.1	0.9	3.9	1.3	-2.0	-7.3
O=c1c(Cl)c(Cl)cnn1Cc1ccc(F)cc1	-0.8	25.9	-6.1	54.9	-6.2	14.8
NC(=O)COC(=O)c1ccc(-c2ccc(O)cc2)cc1	9.8*	14.8	-1.5	-0.2	-7.8	7.1
Cn1c(N)c(C(=O)CSc2ccc3c(c2)OCCO3)c(=O)n(C)c1=O	-0.5	-16.2	-5.2	-0.1	-3.8	1.0
O=C(C1CC1)N1CCc2cc(Br)cc(S(=O)(=O)NC3CCCCC3)c21	-2.4	53.4*	1.3	2.6	-10.5	/
CCCSC(=O)N(CC)CC(=O)Nc1c(CC)cccc1CC	2.3	-1.5	0.9	0.2	6.7	/
Cc1ccc(-c2csc(/C=C3\SC(C)C(=O)N3CC(=O)Nc3ccccc3F)n2)cc1 (stereo not drawn)	2.7	67.0*	0.0	-0.1	-8.3	17.5
CC1=CC2=NC(=O)/C(=C\c3cccn3CCOc3cc(C)cc(C)c3)C(=N)N2O1	-2.9	87.9*	-0.3	/	-23.5	-5.4
Cc1ccn2cc(C(=O)Nc3nnc(C)s3)nc2c1	8.9*	-94.5	0.2	2.6	-1.9	/
Cn1c(N)c(C(=O)COC(=O)CC2CC3CCC2C3)c(=O)n(C)c1=O (stereo not drawn)	-1.8	92.1*	1.3	2.4	-11.8	1.8
CCOC(=O)C1=C(C)NC(C)=C(C(=O)OCC)C1C(=O)OCC(=O)N(C)C1CCS(=O)(=O)C1 (stereo not drawn)	-2.9	-77.2	0.8	2.0	-1.9	-0.1
O=S(=O)(c1ccccc1)N1CCN=C1SCc1cccc(Cl)c1	-2.3	34.3	-1.5	0.5	-5.2	1.6
CCNC1=C(Cl)C(=O)c2ccccc2C1=O	-1.6	50.2*	-4.6	0.2	-7.6	/
C/C(CC(=O)NC(C)(C)C)=N\NC(=O)COc1ccc(C)cc1Br	9.5*	13.8	1.1	2.4	-4.4	21.5
O=C(Cn1cnc2ccccc2c1=O)NC1CCCc2ccccc21 (stereo not drawn)	-0.8	-54.3	-0.2	0.2	-7.8	2.3
CCn1ncc(C2=NOC(C(=O)Nc3cnn(C45CC6CC(CC(C6)C4)C5)c3)C2)c1C (stereo not drawn)	-1.3	11.1	-5.0	87.3*	-5.0	/
